Results: ChEMBL document CHEMBL4011638, “Semisynthetic Flavone-Derived Antimicrobials with Therapeutic Potential against Methicillin-Resistant Staphylococcus aureus (MRSA)” (J Med Chem, 2017)
In brackets after ≈: the same amount, converted by molar mass. Activity calls are given as the source filed them. The rule behind the calls is not given here.

What was measured:
[1] = system: Staphylococcus aureus; assay: Antibacterial activity against methicillin-resistant Staphylococcus aureus DM 9808R after 24 hrs by broth microdilution method; format: functional
Outline: (§1)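 Broth microdilution per CLSI in cation-adjusted Mueller−Hinton broth, in tubes. Compounds dissolved in H2O or DMF, then diluted in PBS to 1000 μg/mL stocks. Serial 2-fold dilutions were made, with final DMF 2.5%. Organisms were grown on TSA at 35 °C for 20 h and adjusted to ~5× 10^5 CFU/mL. Tubes were incubated at 35 °C for 24 h. MIC was the lowest concentration with no visible growth versus control. Biological replicates.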

[2] = system: Staphylococcus aureus; assay: Antibacterial activity against Staphylococcus aureus DM4001R after 24 hrs by broth microdilution method; format: functional; outline: as §1
[3] = system: Staphylococcus aureus; assay: Antibacterial activity against methicillin-resistant Staphylococcus aureus DM 21455 after 24 hrs by broth microdilution method; format: functional; settings: DM 21455, 24 h; outline: as §1
[4] = system: Staphylococcus aureus; assay: Antibacterial activity against methicillin-sensitive Staphylococcus aureus DM4583R after 24 hrs by broth microdilution method; format: functional; outline: as §1
[5] = system: Staphylococcus aureus; assay: Antibacterial activity against methicillin-sensitive Staphylococcus aureus DM4400R after 24 hrs by broth microdilution method; format: functional; outline: as §1
[6] = system: Staphylococcus aureus; assay: Antibacterial activity against methicillin-sensitive Staphylococcus aureus ATCC 29213 after 24 hrs by broth microdilution method; format: functional; settings: ATCC 29213, 24 h; outline: as §1
[7] = system: Staphylococcus aureus; assay: Antibacterial activity against methicillin-sensitive Staphylococcus aureus ATCC 6538 after 24 hrs by broth microdilution method; format: functional; settings: ATCC 6538, 24 h; outline: as §1
[8] = system: Staphylococcus aureus; assay: Antibacterial activity against methicillin-sensitive Staphylococcus aureus ATCC 29737 after 24 hrs by broth microdilution method; format: functional; settings: ATCC 29737, 24 h; outline: as §1
[9] = system: Staphylococcus aureus; assay: Antibacterial activity against methicillin-resistant Staphylococcus aureus DB6506 after 24 hrs by broth microdilution method; format: functional; settings: DB6506, 24 h; outline: as §1
[10] = system: Staphylococcus aureus; assay: Antibacterial activity against methicillin-resistant Staphylococcus aureus DB68004 after 24 hrs by broth microdilution method; format: functional; settings: DB68004, 24 h; outline: as §1
[11] = system: Staphylococcus aureus; assay: Antibacterial activity against methicillin-resistant Staphylococcus aureus DB57964 after 24 hrs by broth microdilution method; format: functional; settings: DB57964, 24 h; outline: as §1
[12] = system: Staphylococcus aureus; assay: Antibacterial activity against methicillin-resistant Staphylococcus aureus ATCC 43300 after 24 hrs by broth microdilution method; format: functional; settings: ATCC 43300, 24 h; outline: as §1
[13] = system: Staphylococcus aureus; assay: Antibacterial activity against methicillin-resistant Staphylococcus aureus ATCC 700699 after 24 hrs by broth microdilution method; format: functional; settings: ATCC 700699, 24 h; outline: as §1
[14] = Ratio of HC50 for New Zealand white rabbit RBC to MIC for methicillin-sensitive Staphylococcus aureus DM4583R
Outline: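 HC50 measured on fresh New Zealand white rabbit RBCs, washed three times in PBS, at 4% v/v final. Cells were incubated with 2-fold serial dilutions (DMF final 0.5%) at 37 °C for 1 h, then centrifuged. Supernatant absorbance was read at 576 nm, with PBS as 0% and 2% Triton X-100 as 100% lysis. HC50 is the concentration lysing 50% of cells, divided by MIC from broth microdilution.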

[15] = system: Staphylococcus aureus; assay: Bactericidal activity against methicillin-resistant Staphylococcus aureus DM21455 up to 4 hrs by time kill assay; format: functional
Outline: (§2)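 Time-kill. Starting inoculum 10^5−10^6 CFU/mL, exposed to 0.5×, 1×, 2× and 4× MIC at 35 °C. Colonies were counted after 24 h at 35 °C and CFU/mL calculated. Biological replicates.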

[16] = system: Staphylococcus aureus; assay: Bactericidal activity against methicillin-resistant Staphylococcus aureus DM21455 assessed as log reduction in bacterial count at 2 times MIC up to 30 mins by time kill assay; format: functional; outline: as §2
[17] = system: Staphylococcus aureus; assay: Bactericidal activity against methicillin-resistant Staphylococcus aureus DM21455 assessed as log reduction in bacterial count at 4 times MIC up to 30 mins by time kill assay; format: functional; outline: as §2
[18] = system: Staphylococcus aureus; assay: Bactericidal activity against methicillin-resistant Staphylococcus aureus DM9808R assessed as log reduction in bacterial count at 2 times MIC up to 2 hrs by time kill assay; format: functional; outline: as §2
[19] = system: Staphylococcus aureus; assay: Bactericidal activity against methicillin-resistant Staphylococcus aureus DM9808R assessed as log reduction in bacterial count at 4 times MIC up to 2 hrs by time kill assay; format: functional; outline: as §2
[20] = system: Staphylococcus aureus; assay: Antibacterial activity against Staphylococcus aureus ATCC 29213 after 17 passages; format: functional
[21] = system: Staphylococcus aureus; assay: Induction of plasma membrane permeability in methicillin-resistant Staphylococcus aureus DM9808R assessed as increase in fluorescence intensity at 12.5 ug/ml measured every 1 sec for 50 mins by SYTOX green dye based fluorimetric assay; format: functional
Outline: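 Exponential-phase MRSA DM9808R grown on TSA, washed twice and resuspended in PBS (10 mM, pH 7) to OD600 0.2. Cells were loaded with 0.3 μM SYTOX Green in the dark until fluorescence stabilized. Test samples were then added (final DMF 0.5%). Fluorescence at ex 504/em 523 nm was recorded every 1 s for 50 min. Biological replicates.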

[22] = system: Lipid bilayer; assay: Membrane permeabilization activity in DOPE/DOPG large unilamellar liposomes assessed as leakage of calcein at 1:4 compound to lipid ratio by fluorescence assay
Outline: (§3)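 Calcein-loaded 100 nm LUVs of DOPE/DOPG (3:1, w/w), made by film hydration in 80 mM calcein, 100 mM NaCl, 50 mM HEPES, 0.3 mM EDTA, pH 7.4. Liposomes 50 μM, 0.5% DMF, room temperature. Read at ex 490/em 520 nm every 2 min for 30 cycles. % leakage normalized to 0.1% Triton X-100 (100%) and 0.5% DMF (0%). Biological replicates.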

[23] = system: Lipid bilayer; assay: Membrane permeabilization activity in DOPE/DOPG large unilamellar liposomes assessed as leakage of calcein at 1:8 compound to lipid ratio by fluorescence assay; outline: as §3
[24] = Cytotoxicity in human Corneal fibroblasts assessed as LDH release at 100 uM after 24 hrs; format: cell-based; settings: corneal fibroblast
Outline: (§4)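 Human corneal fibroblasts are exposed to test samples for 24 h, and cytotoxicity is read as LDH leakage into the medium. Biological replicates.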

[25] = Cytotoxicity against human Corneal fibroblasts assessed cell viability at 100 uM after 24 hrs by Cell Titer-Glo luminescent assay; format: cell-based, Corneal fibroblast; settings: read-out: Activity
Outline: (§5)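 ATP luminescence viability in human corneal fibroblasts, ~10000 cells per well, duplicate wells. After 24 h exposure the plate is equilibrated 0.5 h at 22 °C before Cell Titer-Glo addition and luminescence read. 1% Triton X-100 serves as positive control, medium-treated cells as negative control. Biological replicates.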

[26] = system: Staphylococcus aureus; assay: Bactericidal activity against methicillin-resistant Staphylococcus aureus DM9808R assessed as log reduction in bacterial count up to 4 hrs by time kill assay; format: functional; outline: as §2
[27] = Cytotoxicity against human Corneal fibroblasts assessed cell viability at 50 uM after 24 hrs by Cell Titer-Glo luminescent assay; format: cell-based, Corneal fibroblast; settings: read-out: Activity; outline: as §5
[28] = Cytotoxicity against human Corneal fibroblasts assessed cell viability at 80 uM after 24 hrs by Cell Titer-Glo luminescent assay; format: cell-based, Corneal fibroblast; settings: read-out: Activity; outline: as §5
[29] = Cytotoxicity in human Corneal fibroblasts assessed as LDH release at 10 uM after 24 hrs; format: cell-based; settings: corneal fibroblast; outline: as §4
[30] = Cytotoxicity in human Corneal fibroblasts assessed as LDH release at 80 uM after 24 hrs; format: cell-based; settings: corneal fibroblast; outline: as §4

## COC(=O)[C@H](CCCNC(=N)N)NC(=O)COc1cc(O)c2c(=O)c(OCC(=O)N[C@@H](CCCNC(=N)N)C(=O)OC)c(-c3ccc(OC)cc3)oc2c1CC=C(C)C
[1]
  MIC: 3.8 µM (≈ 3.13 µg/mL)
[2]
  MIC: 1.9 µM (≈ 1.57 µg/mL)
[3]
  MIC: 1.9 µM (≈ 1.57 µg/mL)
[4]
  MIC: 1.56 µg/mL (≈ 1.89 µM)
[5]
  MIC: 3.13 µg/mL (≈ 3.79 µM)
[6]
  MIC: 3.13 µg/mL (≈ 3.79 µM)
[7]
  MIC: 1.56 µg/mL (≈ 1.89 µM)
[8]
  MIC: 1.56 µg/mL (≈ 1.89 µM)
[9]
  MIC: 3.13 µg/mL (≈ 3.79 µM)
[10]
  MIC: 3.13 µg/mL (≈ 3.79 µM)
[11]
  MIC: 3.13 µg/mL (≈ 3.79 µM)
[12]
  MIC: 1.56 µg/mL (≈ 1.89 µM)
[13]
  MIC: 3.13 µg/mL (≈ 3.79 µM)
[14]
  Ratio: > 511
[15]
  Activity: Dose-dependent effect
[16]
  Activity: 3 deltalog10CFU/ml
[17]
  Activity: 3 deltalog10CFU/ml
[18]
  Activity: 3 deltalog10CFU/ml
[19]
  Activity: 3 deltalog10CFU/ml
[20]
  Activity: Active
[21]
  Activity: Active
[22]
  Activity: 46%
[23]
  Activity: 53.5%
[24]
  Activity: 23.9%
[25]
  viability at 24 h, 100 µM: 57.7%
[26]
  Activity: Active
[27]
  viability at 24 h, 50 µM: 97.7%
[28]
  viability at 24 h, 80 µM: 69.3%
[29]
  Activity: -1.52%
[30]
  Activity: 18.62%
